Data taken from ChEMBL document CHEMBL3272270, “Potential antitumor agents. 23. 4'-(9-Acridinylamino)alkanesulfonanilide congeners bearing hydrophilic functionality” (J Med Chem, 1977).

Columns and labels:
[1] = test system: L1210; assay: Antileukemic activity against ip implanted mouse L1210 cells in C3H/DBA2 F1 hybrid hybrid mouse assessed as increase life span treated ip after 24 hrs after tumor inoculation and continued for 5 days; type: functional
Method in brief: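 10^5 L1210 cells implanted ip in 18.5-22.5-g C3H/DBA2 F1 hybrid mice. Drug given ip from 24 h after inoculation, continuing for 5 days, each dose in 0.2 mL. Dose levels spaced at 0.18 log intervals, six mice per dose, one control group per six test groups. Read-out is life extension; 50-day survivors counted as cures.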

[2] = test system: Mus musculus; assay: Toxicity in sc implanted mouse L1210 cells allografted C3H/DBA2 F1 hybrid hybrid mouse assessed as optimum dose required to increase life span treated ip after 24 hrs after tumor inoculation and continued for 5 days; type: organism-based; details: in vivo
Method in brief: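 10^5 L1210 cells implanted sc above the right axilla in 18.5-22.5-g C3H/DBA2 F1 hybrid mice. Ip dosing (0.2 mL per dose) ran daily for 5 days from 24 h. Dilution series at 0.18 log intervals, with the median dose set at the earlier ip L1210 optimum. Six mice per dose, one control group per six test groups. Tests were repeated until the highest dose was toxic and the lowest clearly suboptimal.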

[3] = Retardation factor, Rm of the compound by reversed phase partition chromatography; type: physicochemical
[4] = test system: L1210; assay: Antileukemic activity against sc implanted mouse L1210 cells in C3H/DBA2 F1 hybrid hybrid mouse assessed as increase life span treated ip after 24 hrs after tumor inoculation and continued for 5 days; type: functional
Method in brief: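 10^5 L1210 cells implanted sc above the right axilla in 18.5-22.5-g C3H/DBA2 F1 hybrid mice. Drug given ip (0.2 mL) from 24 h for 5 days. Dilution series at 0.18 log intervals, centred on the optimum ip L1210 dose. Top dose had to show toxicity and lowest dose had to be suboptimal, otherwise the test was repeated. Read-out is life extension.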

[5] = Half life in mouse L1210 cells allografted C3H/DBA2 F1 hybrid hybrid mouse

SMILES | ILS [1] [%] | Activity [2] [mg/kg] | Rm [3] | ILS [4] [%] | half-life [5] [min]
COc1cc(NS(C)(=O)=O)ccc1Nc1c2ccccc2nc2c(OCCO)cccc12.Cl | 112 | 5 | 0.09 | 28 | –
COc1cc(NS(C)(=O)=O)ccc1Nc1c2ccccc2nc2c(C(=O)N[C@H]3[C@@H](OC)O[C@H](COC(C)=O)[C@@H](OC(C)=O)[C@@H]3OC(C)=O)cccc12.Cl | >25 | > 400 | 0.62 | – | –
COC(=O)NCCS(=O)(=O)Nc1ccc(Nc2c3ccccc3nc3ccccc23)cc1.Cl | 67 | > 500 | 0.24 | – | –
Cl.NC(=O)CCS(=O)(=O)Nc1ccc(Nc2c3ccccc3nc3ccccc23)cc1 | 67 | > 500 | -0.34 | – | –
COc1cc(NS(C)(=O)=O)ccc1Nc1c2ccccc2nc2c(C(=O)N[C@H]3[C@@H](OC)O[C@H](CO)[C@@H](O)[C@@H]3O)cccc12.Cl | 100 | 180 | -0.57 | 49 | –
Br.CN1CCN(c2ccc(Nc3c4ccccc4nc4ccccc34)cc2)CC1 | >25 | 50 | -0.68 | – | –
COc1cc(NS(C)(=O)=O)ccc1Nc1c2ccccc2nc2ccccc12 [AMSACRINE] | 114 | 6.7 | 0.18 | 27 | –
Br.CN1CCN(c2ccc(Nc3c4ccccc4nc4cc([N+](=O)[O-])ccc34)cc2)CC1 | >25 | 60 | -0.78 | – | –
Br.c1ccc2c(Nc3ccc(N4CCNCC4)cc3)c3ccccc3nc2c1 | >25 | 15 | -0.8 | – | –
CS(=O)(=O)Nc1ccc(Nc2c3ccccc3nc3ccccc23)cc1 | 107 | 45 | 0 | 28 | –
COCCS(=O)(=O)Nc1ccc(Nc2c3ccccc3nc3ccccc23)cc1.Cl | 79 | 280 | 0.21 | 25 | –
CC(=O)NCCS(=O)(=O)Nc1ccc(Nc2c3ccccc3nc3ccccc23)cc1.Cl | 94 | 50 | -0.06 | >25 | –
COc1ccc(Nc2c3ccccc3nc3cc(N)ccc23)cc1.Cl | 66 | 15 | 0.31 | – | –
COC(=O)CCS(=O)(=O)Nc1ccc(Nc2c3ccccc3nc3ccccc23)cc1.Cl | – | > 500 | 0.57 | >25 | –
Cc1cc(NS(C)(=O)=O)ccc1Nc1c2ccccc2nc2c(OCC(O)CO)cccc12.Cl (configuration not stated) | 110 | 100 | -0.03 | 41 | –
CS(=O)(=O)NCCS(=O)(=O)Nc1ccc(Nc2c3ccccc3nc3ccccc23)cc1.Cl | 33 | 110 | -0.14 | – | –
CCCS(=O)(=O)Nc1ccc(Nc2c3ccccc3nc3c(C(=O)N[C@H]4[C@@H](OC)O[C@H](CO)[C@@H](O)[C@@H]4O)cccc23)c(OC)c1.Cl | 180 | 400 | -0.1 | 51 | –
COc1cc(NS(C)(=O)=O)ccc1Nc1c2ccccc2nc2c(C(=O)NCC(O)CO)cccc12.Cl (configuration not stated) | 72 | 92 | -0.36 | – | –
Br.COc1cc(NS(C)(=O)=O)ccc1Nc1c2ccccc2nc2cc(CCC(N)=O)ccc12 | 58 | 125 | -0.25 | – | –
Br.COc1cc(NS(C)(=O)=O)ccc1Nc1c2ccccc2nc2c(CCC(N)=O)cccc12 | 94 | 15 | -0.17 | 30 | –
COc1cc(NS(C)(=O)=O)ccc1Nc1c2ccccc2nc2c(OCC(O)CO)cccc12.Cl (configuration not stated) | 123 | 17 | -0.09 | 43 | –
CC(=O)N(C)CCS(=O)(=O)Nc1ccc(Nc2c3ccccc3nc3ccccc23)cc1.Cl | 54 | 200 | 0.05 | – | –
CC(=O)N1CCN(c2ccc(Nc3c4ccccc4nc4ccccc34)cc2)CC1.Cl | 81 | 75 | 0.23 | – | –
CC(CS(=O)(=O)Nc1ccc(Nc2c3ccccc3nc3ccccc23)cc1)C(N)=O.Cl (configuration not stated) | >25 | 50 | -0.11 | – | –

SMILES | ILS [1] [%] | Activity [2] [mg/kg] | Rm [3] | ILS [4] [%] | half-life [5] [min]
CN(C)C(=O)CCS(=O)(=O)Nc1ccc(Nc2c3ccccc3nc3ccccc23)cc1.Cl | 63 | 150 | 0.17 | – | –
Br.CS(=O)(=O)N(CC(O)CO)c1ccc(Nc2c3ccccc3nc3ccccc23)cc1 (configuration not stated) | >25 | 65 | -0.03 | – | –
CCOC(=O)N1CCN(C(=O)Nc2ccc(Nc3c4ccccc4nc4ccccc34)cc2)CC1.Cl | 29 | 50 | 0.59 | – | –
CNC(=O)Nc1ccc(Nc2c3ccccc3nc3ccccc23)c(OC)c1.Cl | 72 | 50 | 0.51 | – | –
Cl.O=C1CNC(=O)N1CCS(=O)(=O)Nc1ccc(Nc2c3ccccc3nc3ccccc23)cc1 | 51 | 160 | -0.19 | >25 | –
O=[N+]([O-])c1ccc2c(Nc3ccc(N4CCNCC4)cc3)c3ccccc3nc2c1 | >25 | 15 | -0.81 | – | –
COC(=O)NNC(=O)Nc1ccc(Nc2c3ccccc3nc3ccccc23)cc1.Cl | 67 | > 500 | -0.04 | – | –
CNC(=O)Nc1ccc(Nc2c3ccccc3nc3ccccc23)cc1 | 112 | 60 | 0.25 | >25 | –
Cl.O=C(Nc1ccc(Nc2c3ccccc3nc3ccccc23)cc1)OCC(O)CO (configuration not stated) | 63 | 25 | -0.06 | >25 | –
CC(=O)NCCCS(=O)(=O)Nc1ccc(Nc2c3ccccc3nc3ccccc23)cc1.Cl | 26 | > 500 | -0.01 | – | –
CNC(=O)c1cccc2c(Nc3ccc(NS(C)(=O)=O)cc3OC)c3ccccc3nc12.Cl | 166 | 8.3 | 0.06 | 59 | –
COc1cc(NS(C)(=O)=O)ccc1Nc1c2ccccc2nc2c(C(=O)NCC(N)=O)cccc12.Cl | 105 | 62 | -0.54 | 41 | –
Cl.NC(=O)NCCS(=O)(=O)Nc1ccc(Nc2c3ccccc3nc3ccccc23)cc1 | 53 | 200 | -0.21 | >25 | –
COc1ccc(Nc2c3ccccc3nc3cc([N+](=O)[O-])ccc23)cc1.Cl | 33 | 90 | 0.49 | – | –
Cl.O=C1CCS(=O)(=O)N1c1ccc(Nc2c3ccccc3nc3ccccc23)cc1 | 33 | 200 | 0.13 | – | –
COc1cc(NS(C)(=O)=O)ccc1Nc1c2ccccc2nc2c(C(=O)N(C)C)cccc12.Cl | 84 | 15 | 0.09 | 61 | –
Cl.O=C(O)CCS(=O)(=O)Nc1ccc(Nc2c3ccccc3nc3ccccc23)cc1 | >25 | 350 | 0.1 | – | –
CS(=O)(=O)N1CCN(c2ccc(Nc3c4ccccc4nc4ccccc34)cc2)CC1.Cl | 69 | 200 | 0.21 | – | –
Nc1ccc(Nc2c3ccccc3nc3ccccc23)cc1 | – | – | – | – | 12
CCOC(=O)NNc1ccc(Nc2c3ccccc3nc3ccccc23)cc1.Cl | 67 | 25 | 0.41 | – | –
Cl.NC(=O)N1CCN(c2ccc(Nc3c4ccccc4nc4ccccc34)cc2)CC1 | 78 | 37 | -0.11 | – | –
COc1cc(NS(C)(=O)=O)ccc1Nc1c2ccccc2nc2c(C(N)=O)cccc12.Cl | 140 | 25 | -0.27 | 36 | –
COc1cc(NS(C)(=O)=O)ccc1Nc1c2ccc(I)cc2nc2c(OCC(O)CO)cccc12.Cl (configuration not stated) | – | 62 | 0.06 | >25 | –
